Assay results as given in article PMC8434889 (Bioorganic Chemistry, 2021).

Columns and labels:
Splenocytes cytotoxicity = format: cell-based; conditions: female, BALB/c, mouse, murine splenocytes
Method in brief: (§1)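 MTT assay after 48 h culture in triplicate with or without test compound. Cells: 8 × 10^5 BALB/c splenocytes or 1 × 10^5 RAW264.7 cells. MTT reagent (5 mg/mL) added 4 h before end of culture; formazan dissolved in DMSO; absorbance at 570 nm. CC50 from log(inhibitor)–normalized response nonlinear fit.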

[1] = tested on: Con A-induced T cell proliferation of murine splenocytes; test: Con A-induced T-cell proliferation; format: cell-based, mouse; conditions: 48 h; for IC50: Mus musculus, T-cell, read-out: Con A-induced T-cell proliferation IC50
Method in brief: (§2)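 Splenocytes from 6–8-week-old female BALB/c mice, with erythrocytes lysed in NH4Cl/Tris buffer (pH 7.2), in RPMI 1640 with 10% FBS and penicillin/streptomycin. Cells at 5 × 10^5 in triplicate for 48 h with or without test compound (DMSO stock diluted in medium). Stimulation: ConA 1 μg/mL for T cells or LPS 10 μg/mL for B cells. [3H]thymidine 0.5 μCi/well pulse for 8 h, filter harvest, scintillation counting. IC50 from log(inhibitor)–normalized response nonlinear fit.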

[2] = tested on: LPS-induced B cell proliferation of murine splenocytes; test: LPS-induced B-cell proliferation; format: cell-based, mouse; conditions: 48 h; for IC50: Mus musculus, B-cell, read-out: LPS-induced B-cell proliferation IC50
Method in brief: as §2

IFN-γ = test: Con A-induced cytokine production in splenocytes, IFN-γ; format: cell-based; conditions: Mus musculus, Splenocyte, 48 h, read-out: IC50 IFN-γ
IL-17 = test: Con A-induced cytokine production in splenocytes, IL-17; format: cell-based; conditions: Mus musculus, Splenocyte, 48 h, read-out: IC50 IL-17
IL-6 [3] = test: Con A-induced cytokine production in splenocytes, IL-6; format: cell-based; conditions: Mus musculus, Splenocyte, 48 h, read-out: IC50 IL-6
IL-6 [4] = test: LPS-induced cytokine production in splenocytes, IL-6; format: cell-based; conditions: Mus musculus, Splenocyte, 48 h, read-out: IC50 IL-6
IL-1β [5] = test: LPS-induced cytokine production in splenocytes, IL-1β; format: cell-based; conditions: Mus musculus, Splenocyte, 48 h, read-out: IC50 IL-1β
[6] = Cytotoxicity in RAW264.7 cell; format: cell-based; conditions: mouse, RAW264.7 macrophage cells
Method in brief: as §1

IL-6 [7] = test: LPS-induced cytokine production in RAW264.7 cell, IL-6; format: cell-based; conditions: Mus musculus, RAW264.7, 48 h, read-out: IL-6 IC50
Method in brief: (§3)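 Murine RAW264.7 macrophages grown in DMEM with 10% FBS, 2 mM L-glutamine and penicillin/streptomycin at 37 °C, 5% CO2. Cells at 1 × 10^5 in triplicate with or without test compound, then LPS 10 μg/mL for 48 h. Supernatant IL-1β, IL-6 and TNF-α by ELISA. IC50 from log(inhibitor)–normalized response nonlinear fit.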

IL-1β [8] = test: LPS-induced cytokine production in RAW264.7 cell, IL-1β; format: cell-based; conditions: Mus musculus, RAW264.7, 48 h, read-out: IL-1β IC50
Method in brief: as §3

TNF-α = test: LPS-induced cytokine production in RAW264.7 cell, TNF-α; format: cell-based; conditions: Mus musculus, RAW264.7, 48 h, read-out: TNF-α IC50
Method in brief: as §3

in vitro = conditions: human
[9] = target: SARS-Cov2 spike glycoprotein (Severe acute respiratory syndrome coronavirus 2, UniProt P0DTC2); test: cell-based; format: cell-based, SARS-CoV-2
Huh7 cell = conditions: read-out: Huh7 cell CC50; MTT, 2 days

SMILES | CC50 at 48 h (Splenocytes cytotoxicity) [µM] | IC50 [1] [µM] | IC50 [2] [µM] | IC50 (IFN-γ) [nM] | IC50 (IL-17) [nM] | IC50 (IL-6 [3]) [nM] | IC50 (IL-6 [4]) [nM] | IC50 (IL-1β [5]) [nM] | CC50 at 48 h [6] [µM] | IC50 (IL-6 [7]) [µM] | IC50 (IL-1β [8]) [nM] | IC50 (TNF-α) [µM] | CC50 (in vitro) [µM] | 2019nCoV-S-HIV EC50 [9] | EC50 [9] [µM] | Con A-induced T-cell proliferation IC50 ([1]; murine splenocytes, Con A 1 μg/mL) | LPS-induced B-cell proliferation IC50 ([2]; murine splenocytes, LPS 10 μg/mL) | CC50 (Huh7 cell) [µM]
CCN(CC)CCCC(C)Nc1ccnc2cc(Cl)ccc12 (centres unmarked) [Compound 1, chloroquine, reference compound] | 25.5 ± 2.47 | 15.27 ± 0.13 | 14.6 ± 0.56 | 650 ± 310 | 650 ± 280 | 7200 ± 1490 | 810 ± 780 | 480 ± 340 | 21.9 ± 3.59 | 14.6 ± 1.27 | 2720 ± 750 | 35 ± 18.7 | 26.4 | – | – | – | – | –
CCN(CCO)CCCC(C)Nc1ccnc2cc(Cl)ccc12 (centres unmarked) [Compound 2, hydroxychloroquine, reference compound] | 26.8 ± 2.81 | 18.2 ± 1.45 | 14.2 ± 0.21 | 440 ± 10 | 620 ± 230 | 5780 ± 2390 | 860 ± 570 | 1490 ± 320 | 25.3 ± 4.38 | 16.5 ± 0.55 | 3510 ± 150 | 10 ± 2.97 | > 80 | ineffective | > 80 | – | – | –
CCN(CCCC(C)Nc1ccnc2cc(Cl)ccc12)CCNC1CNC1 (centres unmarked) [Compound 5, N^1-(2-(Azetidin-3-ylamino)ethyl)-N^4-(7-chloroquinolin-4-yl)-N^1-ethylpentane-1,4-diamine] | > 250 | > 250 | > 250 | – | – | – | – | – | – | – | – | – | > 80 | – | > 80 | lost activity completely | lost activity completely | –
CCN(CCCC(C)Nc1ccnc2cc(Cl)ccc12)CCNC12CC(N)(C1)C2 (centres unmarked) [Compound 6, N^1-(2-((4-((7-Chloroquinolin-4-yl)amino)pentyl)(ethyl)amino)ethyl)bicyclo[1.1.1]pentane-1,3-diamine] | 32.4 ± 6.22 | 16.7 ± 0.34 | 15.2 ± 0.46 | – | – | – | – | – | – | – | – | – | 24.9 | – | 40.5 | – | – | –
CCN(CCCC(C)Nc1ccnc2cc(Cl)ccc12)CCNC(=O)C(F)(F)C1CCNCC1 (centres unmarked) [Compound 8, N-(2-((4-((7-Chloroquinolin-4-yl)amino)pentyl)(ethyl)amino)ethyl)-2,2-difluoro-2-(piperidin-4-yl)acetamide] | 71.6 ± 3.47 | 45.4 ± 1.43 | 28.3 ± 6.13 | – | – | – | – | – | – | – | – | – | 27.3 | – | 31.6 | – | – | –
CCN(CCCC(C)Nc1ccnc2cc(Cl)ccc12)CCNC(=O)C(F)(F)C1CCN(CC(O)C(F)(F)F)CC1 (centres unmarked) [Compound 9, N-(2-((4-((7-Chloroquinolin-4-yl)amino)pentyl)(ethyl)amino)ethyl)-2,2-difluoro-2-(1-(3,3,3-trifluoro-2-hydroxypropyl)piperidin-4-yl)acetamide] | 5.71 ± 1.04 | 2.85 ± 0.49 | 1.07 ± 0.23 | 1230 ± 230 | 1040 ± 200 | 160 ± 80 | 10 ± 10 | 210 ± 80 | 48.64 ± 0.18 | 1.61 ± 0.25 | 720 ± 170 | 15.9 ± 0.45 | – | – | 32.8 | – | – | 16.7
CCN(CCCC(C)Nc1ccnc2cc(Cl)ccc12)CCNC(=O)C(F)(F)C1CCN(CCOCCOC)CC1 (centres unmarked) [Compound 10, N-(2-((4-((7-Chloroquinolin-4-yl)amino)pentyl)(ethyl)amino)ethyl)-2,2-difluoro-2-(1-(2-(2-methoxyethoxy)ethyl)piperidin-4-yl)acetamide] | 8.1 ± 0.77 | 4.27 ± 0.33 | 1.42 ± 0.15 | 610 ± 340 | 250 ± 30 | 2700 ± 1160 | 1480 ± 810 | 3 ± 2 | 125 ± 45.7 | 2.52 ± 0.36 | 1810 ± 830 | 24.4 ± 6.05 | – | – | 5.53 | – | – | 5.75
CCN(CCCC(C)Nc1ccnc2cc(Cl)ccc12)CCNC(=O)C(F)(F)C1CCN(C(=O)C2OC(OC)C3OC(C)(C)OC23)CC1 (centres unmarked) [Compound 11, N-(2-((4-((7-Chloroquinolin-4-yl)amino)pentyl)(ethyl)amino)ethyl)-2,2-difluoro-2-(1-(6-methoxy-2,2-dimethyltetrahydrofuro[3,4-d][1,3]dioxole-4-carbonyl)piperidin-4-yl)acetamide] | 11.24 ± 0.08 | 2.49 ± 0.11 | 2.99 ± 0.73 | 350 ± 180 | 170 ± 60 | 450 ± 180 | 170 ± 110 | 40 ± 30 | 47.71 ± 0.15 | 1.87 ± 0.44 | 1190 ± 410 | 4.41 ± 1.66 | – | – | 25.2 | – | – | 16.9
CCN(CCCC(C)Nc1ccnc2cc(Cl)ccc12)CCNC(=O)CCOCCOCCOCCOCCOCC(=O)Nc1ccc2c(c1)OC(F)(F)O2 (centres unmarked) [Compound 15, N^18-(2-((4-((7-Chloroquinolin-4-yl)amino)pentyl)(ethyl)amino)ethyl)-N1-(2,2-difluorobenzo[d][1,3]dioxol-5-yl)-3,6,9,12,15-pentaoxaoctadecanediamide] | 6.07 ± 0.4 | 1.32 ± 0.06 | 1.44 ± 0.56 | 1670 ± 440 | 1760 ± 720 | 470 ± 160 | 1510 ± 530 | 3340 ± 620 | – | 9.63 ± 3.75 | 3840 ± 1250 | 10.7 ± 3.99 | 21.7 | marginal potency | 20.4 | – | – | –
